# GASC1 inh: inhibitors of GASC-1 (KDM4C) histone demethylase, primary screen, biochemical, single concentration HTS; AID 720574, 2013; inhibition, % at 12.5 µM; GST-KDM4C 2-372, H3K9me3 peptide, LANCE TR-FRET; 0.15% of 96,000 active; Lysine-specific demethylase 4C (Homo sapiens), Q9H3R0;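 active = mean replicate inhibition above about 25%, with at least 55% of replicates also reaching it, limit read from the data, passing the limit was not always enough; inconclusive = only one of those two conditions met; inactive = neither condition met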
#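 Material: N-terminal GST-fused human GASC-1 (KDM4C) fragment, residues 2-372. Input: 10 nM enzyme. Incubation: enzyme reaction 30 min, then detection 60 min, both room temperature. Doses: one test concentration per compound. Read-out basis: inhibition from TR-FRET ratio decrease. Detection: LANCE TR-FRET, excitation 340 nm, emissions 618 and 671 nm.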
# IDH1 R132H inh: inhibitors of IDH1 R132H reductase, primary screen, biochemical, plate reader, single point; AID 624101, 2012; inhibition, % at 10 µM; diaphorase/resazurin fluorescence, 60 min; 0.18% of 70,000 active; in the data active = inhibition above about 34%; inconclusive = no clear call, values can overlap the other calls; inactive = below about 11%;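 note: 0% = DMSO and 100% = no enzyme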
# Target sequence (O75874 whole entry R132H): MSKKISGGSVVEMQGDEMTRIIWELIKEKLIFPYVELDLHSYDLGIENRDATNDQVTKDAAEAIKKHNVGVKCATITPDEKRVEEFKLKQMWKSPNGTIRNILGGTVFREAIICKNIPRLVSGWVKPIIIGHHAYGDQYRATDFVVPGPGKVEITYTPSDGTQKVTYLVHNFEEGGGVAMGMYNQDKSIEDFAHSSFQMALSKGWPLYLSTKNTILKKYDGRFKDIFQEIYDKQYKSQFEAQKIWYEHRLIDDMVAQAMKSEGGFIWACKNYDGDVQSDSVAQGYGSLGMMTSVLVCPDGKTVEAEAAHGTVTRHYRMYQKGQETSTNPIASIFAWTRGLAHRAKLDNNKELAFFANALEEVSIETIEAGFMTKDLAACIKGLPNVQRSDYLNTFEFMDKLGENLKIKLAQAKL
# Pf Dd2 inh: P. falciparum Dd2 growth inhibitors, primary screen, SYBR Green fluorescence, single dose replicates; 72 h; stronger effect = lower value; activity change, % at 10 µM; 2.3% of 94,000 active; AID 1159554, 2015; in the data active = activity change below about -80%; inconclusive = no clear call, values can overlap the other calls
# T cruzi growth-1: T. cruzi intracellular proliferation inhibitors, primary screen, cell-based, beta-gal Tulahuen parasites, NIH3T3 host, luminescence | T. cruzi beta-gal in NIH3T3, GalScreen luminescence, 90 h | inhibition, % at 8.34 µM | 5.9% of 77,000 active;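 active = mean inhibition above about 93%, with at least 55% of replicates each passing it, limit read from the data, passing the limit was not always enough; inconclusive = only one of those two conditions holds; inactive = neither condition holds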
# T cruzi growth-2: T. cruzi intracellular proliferation inhibitors, confirmation, cell-based, NIH3T3 host, beta-gal parasite, luminescence, cherry-pick; T. cruzi beta-gal in NIH3T3, GalScreen luminescence, 90 h; inhibition, % at 8.35 µM; shares compounds with T cruzi growth-1; 72% of 5,600 active;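 active = mean replicate inhibition above about 95% and at least 55% of replicates individually reaching it, limit read from the data; inconclusive = only one of the two criteria is met; inactive = neither criterion is met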
# T cruzi growth-3: inhibitors of intracellular T. cruzi replication, confirmation, NIH3T3 host cells, beta-gal parasites, cherry-pick, set 2; shares compounds with T cruzi growth-1; T. cruzi beta-gal in NIH3T3, GalScreen luminescence, 90 h; inhibition, % at 2.09 µM; 21% of 5,600 active; AID 651740, 2012;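 active = mean inhibition above about 95%, with at least 55% of replicates also reaching it, limit read from the data; inconclusive = meets just one of the two conditions; inactive = meets neither condition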;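 note: plate controls were neutral control median for no effect and positive control median for full effect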
# 3T3 cytotox: cytotoxicity in mouse NIH/3T3 fibroblasts, confirmation, cytotoxicity control for T. cruzi proliferation inhibitor project, cell-based, cherry-pick, single point | NIH/3T3 viability, CellTiter-Glo ATP luminescence, 90 h | cytotoxicity (signal decrease), % at 8.35 µM | shares compounds with T cruzi growth-1 | 14% of 5,600 active;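 active = mean signal decrease across replicates above about 35% based on untreated-well scatter, with enough replicates individually passing, limit read from the data; inconclusive = no rule stated though some were filed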;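 note: 0% = median of neutral control wells and 100% = median of positive control wells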
# NIH3T3 tox 2: NIH/3T3 fibroblast cytotoxicity, confirmation, cytotoxicity control, cell-based, cherry-pick, single point, set 2. shares compounds with T cruzi growth-1. NIH/3T3 viability, CellTiter-Glo ATP luminescence, 90 h. inhibition, % at 24.9 µM. 56% of 5,600 active. AID 651744, 2012;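 active = mean loss of cell viability signal at or above a set limit, and enough replicates individually reaching it; inconclusive = meets only the mean limit or only the replicate share; inactive = meets neither condition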;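 note: 0% = median of neutral control wells and 100% = median of positive control wells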
# Starred values were filed as active, the others as inactive; ? = inconclusive; . = no result shown. This is a sample that favours compounds with a hit; in the whole collection about 5.8% have one here.
SMILES,GASC1 inh,IDH1 R132H inh,Pf Dd2 inh,T cruzi growth-1,T cruzi growth-2,T cruzi growth-3,3T3 cytotox,NIH3T3 tox 2
C[C@H](CO)N1C[C@H](C)[C@H](CN(C)Cc2ccc(-c3ccccc3)cc2)Oc2c(NC(=O)c3ccncc3)cccc2C1=O,-1,-10,-73,99*,105*,?,56*,47*
COc1cccc(-c2ccc3c(c2)O[C@@H](CN(C)C(=O)C2CCCCC2)[C@H](C)CN([C@@H](C)CO)S3(=O)=O)c1,-1,.,-68,112*,105*,74,19,90*
COc1ccc(NC(=O)N(C)C[C@H]2OCCCC[C@@H](C)Oc3ccc(N(C)C)cc3C(=O)N([C@H](C)CO)C[C@H]2C)cc1,2,.,8,26,.,.,.,.
C[C@H](CO)N1C[C@H](C)[C@H](CN(C)C(=O)Nc2ccc(F)cc2)Oc2cc(/C=C/c3ccccc3)ccc2S1(=O)=O,.,-1,-79,122*,99*,105*,12,36*
O=C(C[C@@H]1CC[C@H]2[C@@H](COC[C@@H](O)CN2S(=O)(=O)c2ccccc2)O1)NCCN1CCCCC1,0,.,.,66,.,.,.,.
C[C@H]1CN([C@@H](C)CO)S(=O)(=O)c2ccc(C#Cc3ccncc3)cc2O[C@H]1CN(C)S(=O)(=O)c1ccccc1,-13,1,-40,70,.,.,.,.
OC[C@H]1Nc2ccc(-c3cccc(F)c3)cc2[C@H]2[C@@H]1CCN2Cc1ccncc1,5,.,-47,106*,104*,74,21,92*
C[C@H](CO)N1C[C@H](C)[C@@H](CN(C)C(=O)C2CCC2)Oc2ncc(-c3ccncc3)cc2C1=O,1,.,19,31,.,.,.,.
O=C(C[C@H]1CC[C@@H]2[C@H](COC[C@@H](O)CN2C(=O)Nc2ccc(F)cc2)O1)NCCc1ccncc1,-2,.,4,72,.,.,.,.
COc1cccc(-c2ccc(C3[C@H]4CNC[C@@H]3N4S(=O)(=O)c3cccc(Cl)c3)cc2)c1 (some centres not stated),0,.,-17,.,.,.,.,.
C[C@@H]1CN([C@H](C)CO)C(=O)c2cc(NC(=O)Nc3ccc(C(F)(F)F)cc3)ccc2O[C@H]1CN(C)S(=O)(=O)c1cccs1,-1,.,0,-27,.,.,.,.
COC(=O)[C@H]1[C@H](CO)[C@H]2Cn3c(cccc3=O)[C@H]2N1C(=O)C1CCCC1,6,.,33,.,.,.,.,.
C[C@@H]1CN([C@H](C)CO)C(=O)c2cc(NC(=O)Nc3ccc(C(F)(F)F)cc3)ccc2O[C@@H](C)CCCCO[C@H]1CN(C)C(=O)C1CCCCC1,0,.,-45,122*,102*,117*,16,47*
O=C(NCCN1CCCCC1)[C@@H]1[C@@H](CO)[C@@H]2Cn3c(cccc3=O)[C@H]1N2C(=O)C1CCCCC1,-1,.,9,63,.,.,.,.
C[C@H](CO)N1C[C@H](C)[C@H](CN(C)C(=O)c2ccc(F)cc2)Oc2cc(-c3cccc(C#N)c3)ccc2S1(=O)=O,-1,0,-68,104*,71,74,7,64*
COc1ccc(C#Cc2ccc3c(c2)O[C@@H](CN(C)C(=O)NC2CCCCC2)[C@@H](C)CN([C@@H](C)CO)S3(=O)=O)cc1,-4,2,-77,?,?,114*,-6,11

# Screens from PubChem.
